Data taken from ChEMBL document CHEMBL4364242, “Novel cationic bis(acylhydrazones) as modulators of Epstein-Barr virus immune evasion acting through disruption of interaction between nucleolin and G-quadruplexes of EBNA1 mRNA” (Eur J Med Chem, 2019).
Activity calls are given as the source filed them. No cut-off for these calls is given here.

Tests used:
NCI-H1299 [1] = assay: Immunostimulatory activity in human H1299 cells transfected with murine MHC class I Kb and 235GAr-OVA cocultured with mouse CD8+ T-cells assessed as increase in IL-2 level at 10 uM incubated for 3 days by ELISA; type: functional
How it was run: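 Kb/235GAr-OVA co-transfected H1299 cells, exposed to compound for 40 h, then 10^5 cells incubated 3 days at 37 °C with 4×10^5 OT-I CD8+ T cells. Supernatant IL-2 quantified by ELISA.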

human gammaherpesvirus 4 [2] = assay: Binding affinity to EBNA1 G4-quadruplex in human H1299 cells assessed as EB virus EBNA1 deleted GAr expression at 10 uM incubated for 40 hrs by western blot analysis; type: cell-based
How it was run: (§1)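 H1299 cells in RPMI-1640 with 10% FBS at 37 °C, 5% CO2, transiently transfected with EBNA1 or EBNA1ΔGAr constructs, then treated with 10 μM compound (DMSO vehicle) for 40 h. Lysates taken 48 h post-transfection and western blotted with anti-EBNA1 (OT1X). Levels normalized to GAPDH; at least three repeats.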

NCI-H1299 [3] = assay: Effect on OVA expression in human H1299 cells at 10 uM incubated for 40 hrs by western blot analysis; type: functional; design: unit not given here
How it was run: (§2)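 OVA or 235GAr-OVA constructs transiently transfected into H1299 cells, followed by 40 h exposure to 10 μM compound or DMSO. Whole-cell lysates immunoblotted with rabbit anti-OVA; signal normalized to GAPDH. Experiments repeated at least three times.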

NCI-H1299 [4] = assay: Effect on 235Gar-OVA expression in human H1299 cells incubated for 40 hrs by western blot analysis; type: functional, cell-based
How it was run: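 235GAr-OVA-transfected H1299 cells treated 40 h with compound at 0, 7.5, 10 or 15 μM. Anti-OVA western blot with band intensities normalized to GAPDH.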

NCI-H1299 [5] = assay: Immunostimulatory activity in human H1299 cells transfected with murine MHC class I Kb and OVA cocultured with mouse CD8+ T-cells assessed as increase in IL-2 level at 5 or 10 uM incubated for 3 days by ELISA; type: functional, cell-based
How it was run: (§3)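 H1299 cells co-transfected with mouse Kb and OVA or GAr-OVA, treated with 5 or 10 μM compound or DMSO. After 40 h, 10^5 cells co-cultured with 4×10^5 naive OT-I CD8+ T cells from female mouse lymph nodes, 37 °C, for 3 days. IL-2 in supernatant measured by ELISA.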

[6] = Displacement of TO from EB virus g4-EBNA1 mRNA measured after 5 mins by FID assay; design: species or system human gammaherpesvirus 4
How it was run: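 g4-EBNA1 RNA annealed 95 °C 5 min in K100 buffer (10 mM KAsO2Me2, 100 mM KCl, 1 mM EDTA, 1% DMSO), then mixed with TO; final 0.25 μM RNA and 0.5 μM TO, ligand 0–2.5 μM. Fluorescence read after 5 min shaking (485/520 nm), in duplicate. Displacement = 100×(1−F/F0); DC50 interpolated from the curve.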

[7] = Binding affinity to […] (unknown origin) assessed as increase in melting temperature at 1 uM by fluorescence method
How it was run: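 Labeled F-myc22-T DNA (5'-FAM/3'-TAMRA) melted with 1 μM ligand in K-1 buffer (10 mM LiAsO2Me2, 1 mM KCl, 99 mM LiCl, pH 7.3). Ramp 0.5 °C/min from 25 to 95 °C. Tm taken from first-derivative maxima and ΔTm calculated versus ligand-free control.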

[8] = Inhibition of native NCL/EB virus G4-EBNA1 mRNA interaction in human H1299 cells assessed as reduction in PLA signals per cell at 5 uM incubated for overnight by proximity ligation assay (reference value: 1.83 +/- 0.54); type: cell-based
[9] = Inhibition of recombinant NCL (unknown origin)/GM mRNA (unknown origin) interaction at 10 uM by RNA pull-down assay
How it was run: (§4)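 Biotin-TEG RNA (g4-EBNA1 or non-G4 GM) folded in 10 mM Tris pH 7.5, 100 mM KCl, 0.1 mM EDTA (95 °C 5 min, cooled 2 °C/min), then bound to blocked streptavidin beads. 200 ng recombinant NCL added for 90 min at room temperature with 10 μM compound or DMSO. Beads washed up to 800 mM KCl; eluates western-blotted for NCL.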

NCI-H1299 [10] = assay: Effect on 235Gar-OVA expression in human H1299 cells at 10 uM incubated for 40 hrs by western blot analysis; type: functional; design: unit not given here; how it was run: as §2
[11] = Growth inhibition of human MUTU-I cells incubated for 24 hrs by MTT assay
How it was run: (§5)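 Mutu-1 EBV-positive Burkitt lymphoma cells, about 30,000 per well, treated with compound (0.5–100 μM) or DMSO for 24 or 48 h. MTT (5 mg/mL) added for 4 h, formazan dissolved in isopropanol/0.1 N HCl/10% Triton X-100, absorbance at 540 nm; viability expressed versus DMSO.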

human gammaherpesvirus 4 [12] = assay: Binding affinity to EB virus F-g4-EBNA1 mRNA assessed as increase in melting temperature at 1 uM by fluorescence method
Homo sapiens = species: Homo sapiens; assay: Binding affinity to […] assessed as increase in melting temperature at 1 uM by fluorescence method
How it was run: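 F-25TAG-T telomeric DNA (5'-FAM/3'-TAMRA) melted with 1 μM ligand in K-100 buffer (10 mM LiAsO2Me2, 100 mM KCl, pH 7.3). Heating 25–95 °C at 0.5 °C/min. ΔTm derived from first-derivative Tm maxima relative to the no-ligand run.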

[13] = Growth inhibition of human MUTU-I cells incubated for 48 hrs by MTT assay; how it was run: as §5
human gammaherpesvirus 4 [14] = assay: Binding affinity to EBNA1 G4-quadruplex in human H1299 cells assessed as EB virus EBNA1 expression at 10 uM incubated for 40 hrs by western blot analysis; type: cell-based; how it was run: as §1
[15] = Inhibition of recombinant NCL (unknown origin)/EB virusG4-EBNA1 mRNA interaction at 10 uM by RNA pull-down assay; how it was run: as §4
NCI-H1299 [16] = assay: Immunostimulatory activity in human H1299 cells transfected with murine MHC class I Kb and 235GAr-OVA cocultured with mouse CD8+ T-cells assessed as increase in IL-2 level at 5 or 10 uM incubated for 3 days by ELISA; type: functional; how it was run: as §3
[17] = Inhibition of human NCL/EB virus G4-EBNA1 mRNA interaction in human MUTU-I cells assessed as reduction in PLA signals per cell at 5 uM incubated for […] by proximity ligation assay (reference value: 1.68 +/- 0.44); type: cell-based
How it was run: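 Mutu-1 cells carrying endogenous EBNA1 treated 36 h with 5 μM compound or DMSO. Processed by EBNA1 mRNA in situ hybridization combined with an anti-nucleolin PLA; nuclear PLA dots per cell counted across two biological replicates, ≥200 cells per sample.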

IC50 [6] [µM] | ΔTm [7] [°C] | inhibition [9] | Activity (human gammaherpesvirus 4 [12]) | ΔTm (Homo sapiens) [°C] | fold change (FC) [15] | ΔTm (human gammaherpesvirus 4 [12]) [°C] | Structure (SMILES) | fold change (FC) (NCI-H1299 [1]) | Activity (human gammaherpesvirus 4 [2]) | Activity (NCI-H1299 [3]) | Activity (NCI-H1299 [4]) | Activity (NCI-H1299 [5]) | Activity [8] | Activity (NCI-H1299 [10]) | GI50 at 24 h [11] [µM] | GI50 at 48 h [13] [µM] | Activity (human gammaherpesvirus 4 [14]) | fold change (FC) (NCI-H1299 [16]) | Activity [17]
0.26 | 15 to 30 | inactive | Active | 15 to 30 | 10 |  | C[n+]1ccc(/C=N/NC(=O)c2cccc(C(=O)N/N=C/c3cc[n+](C)c4ccccc34)n2)c2ccccc21.[I-].[I-] | >2 | inactive | 101 | Dose-dependent effect | inactive | 0.27 | 162 | > 100 | ≥ 100 | Active |  | 
0.3 | 15 to 30 | inactive |  | 15 to 30 | 10 | 20 to 30 | C[n+]1ccc(/C=N/NC(=O)c2ccc3ccc4ccc(C(=O)N/N=C/c5cc[n+](C)c6ccccc56)nc4c3n2)c2ccccc21.[I-].[I-] |  | inactive | 96 | Dose-dependent effect | inactive | 0.4 | 189 | 50 to 100 | 20 | Active | >2 | 0.59
